Among the data in ChEMBL document CHEMBL4340558, “Synthesis, biological evaluation, and molecular docking study of sulfonate derivatives as nucleotide pyrophosphatase/phosphodiesterase (NPP) inhibitors” (Bioorg Med Chem, 2019) are IC50 and inhibition values, retold here.

For assay [1], the target named is T1, Ectonucleotide pyrophosphatase/phosphodiesterase family member 3 (Homo sapiens, UniProt O14638).
T1 sequence (O14638 whole entry): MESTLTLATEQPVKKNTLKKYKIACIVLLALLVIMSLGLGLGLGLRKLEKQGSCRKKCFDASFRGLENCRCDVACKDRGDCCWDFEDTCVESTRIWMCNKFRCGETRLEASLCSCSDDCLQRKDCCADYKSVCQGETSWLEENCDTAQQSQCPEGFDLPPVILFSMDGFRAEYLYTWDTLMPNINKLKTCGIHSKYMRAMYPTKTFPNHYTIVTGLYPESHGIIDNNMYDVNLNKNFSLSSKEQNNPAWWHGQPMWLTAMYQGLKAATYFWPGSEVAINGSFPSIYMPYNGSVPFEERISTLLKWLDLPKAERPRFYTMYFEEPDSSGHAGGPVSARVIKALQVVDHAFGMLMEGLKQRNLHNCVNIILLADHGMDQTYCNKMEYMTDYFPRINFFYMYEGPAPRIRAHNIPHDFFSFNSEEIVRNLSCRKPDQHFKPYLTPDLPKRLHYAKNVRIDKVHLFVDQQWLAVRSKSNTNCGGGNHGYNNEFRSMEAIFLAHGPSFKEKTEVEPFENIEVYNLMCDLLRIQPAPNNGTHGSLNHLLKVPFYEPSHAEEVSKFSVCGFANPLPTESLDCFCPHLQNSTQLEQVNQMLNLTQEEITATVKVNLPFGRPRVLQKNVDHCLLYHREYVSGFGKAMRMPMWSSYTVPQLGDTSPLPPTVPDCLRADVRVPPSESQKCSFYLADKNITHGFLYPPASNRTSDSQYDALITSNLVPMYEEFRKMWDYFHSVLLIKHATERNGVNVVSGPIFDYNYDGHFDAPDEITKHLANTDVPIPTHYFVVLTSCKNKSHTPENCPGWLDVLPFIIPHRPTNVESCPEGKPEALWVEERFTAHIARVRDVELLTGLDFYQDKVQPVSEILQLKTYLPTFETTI
Nature of the assay: Inhibition of human NPP3 expressed in African green monkey COS7 cell membranes pre-incubated for 10 mins before pNP-TMP substrate addition and further incubated for 15 mins by colorimetric method.

Assay [2] has as its target T2, Ectonucleotide pyrophosphatase/phosphodiesterase family member 1 (Homo sapiens, UniProt P22413).
T2 sequence (P22413 whole entry): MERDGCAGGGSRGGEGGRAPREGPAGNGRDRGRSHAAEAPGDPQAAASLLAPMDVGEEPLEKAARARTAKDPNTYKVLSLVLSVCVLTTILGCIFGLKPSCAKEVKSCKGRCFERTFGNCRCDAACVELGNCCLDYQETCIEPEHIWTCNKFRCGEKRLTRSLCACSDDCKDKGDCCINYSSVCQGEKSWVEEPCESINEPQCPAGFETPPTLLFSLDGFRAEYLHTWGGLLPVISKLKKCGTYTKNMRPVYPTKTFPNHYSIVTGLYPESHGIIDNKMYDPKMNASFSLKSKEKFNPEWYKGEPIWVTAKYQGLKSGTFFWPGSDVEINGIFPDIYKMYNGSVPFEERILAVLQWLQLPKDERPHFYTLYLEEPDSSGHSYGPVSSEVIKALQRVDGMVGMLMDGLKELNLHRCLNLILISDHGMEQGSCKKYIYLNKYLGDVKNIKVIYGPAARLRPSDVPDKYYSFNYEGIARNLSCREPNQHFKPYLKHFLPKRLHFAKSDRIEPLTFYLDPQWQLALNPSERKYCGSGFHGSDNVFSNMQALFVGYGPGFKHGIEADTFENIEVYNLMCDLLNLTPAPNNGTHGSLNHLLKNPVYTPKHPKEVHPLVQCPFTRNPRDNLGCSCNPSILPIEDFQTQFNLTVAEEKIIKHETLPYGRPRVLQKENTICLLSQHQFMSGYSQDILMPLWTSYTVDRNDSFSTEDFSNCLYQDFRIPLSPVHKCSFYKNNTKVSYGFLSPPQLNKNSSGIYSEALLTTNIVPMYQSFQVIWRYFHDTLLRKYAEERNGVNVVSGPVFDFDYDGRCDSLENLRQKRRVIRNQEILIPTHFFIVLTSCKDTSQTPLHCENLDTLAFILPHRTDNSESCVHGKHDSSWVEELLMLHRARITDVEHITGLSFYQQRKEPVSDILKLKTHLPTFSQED
Nature of the assay: Inhibition of human NPP1 expressed in African green monkey COS7 cell membranes pre-incubated for 10 mins before pNP-TMP substrate addition and further incubated for 15 mins by colorimetric method.

For assay [3], the target named is T3, Autotaxin (Homo sapiens, UniProt Q13822). Nature of the assay: Inhibition of human NPP2 expressed in African green monkey COS7 cell membranes pre-incubated for 5 mins before pNP-TMP substrate addition and further incubated for 35 mins by colorimetric method relative to untreated control. Details: concentration or dose not given beside the values. An outline of the steps:
(§1)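 Single-point screen at 100 µM test compound, added from a 1 mM stock in 10% DMSO. Buffer was 50 mM Tris-HCl, 5 mM MgCl2, 0.1 mM ZnCl2, pH 9.5, at 37 °C. pNP-TMP substrate was 400 µM for NPP1, 500 µM for NPP2, 600 µM for NPP3. Absorbance at 405 nm was read before and after substrate addition. Percent inhibition was determined in triplicate.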

Assay [4] deals with T3, Autotaxin. Nature of the assay: Inhibition of human NPP2 expressed in African green monkey COS7 cell membranes pre-incubated for 5 mins before pNP-TMP substrate addition and further incubated for 35 mins by colorimetric method. An outline of the steps: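 Colorimetric assay in 50 mM Tris-HCl, 5 mM MgCl2, 0.1 mM ZnCl2, pH 9.5, at 37 °C. Enzyme amounts: NPP1 35 ng, NPP2 338 ng, NPP3 37 ng. Pre-read at 405 nm was taken, then pNP-TMP was added: 400 µM for NPP1, 500 µM for NPP2, 600 µM for NPP3. A second 405 nm read followed. Runs were in triplicate. IC50 came from serial dilutions by non-linear curve fitting.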

Assay [5] has as its target T4, Ectonucleotide pyrophosphatase/phosphodiesterase family member 3 (Homo sapiens) (UniProt O14638).
T4 sequence (whole entry): T1 sequence (O14638 whole entry)
Description: Inhibition of human NPP3 expressed in African green monkey COS7 cell membranes pre-incubated for 10 mins before pNP-TMP substrate addition and further incubated for 15 mins by colorimetric method relative to untreated control. Details: concentration or dose not given beside the values. An outline of the steps: as §1

The target in assay [6] is T5, Ectonucleotide pyrophosphatase/phosphodiesterase family member 1 (Homo sapiens) (UniProt P22413).
T5 sequence (whole entry): T2 sequence (P22413 whole entry)
Description: Inhibition of human NPP1 expressed in African green monkey COS7 cell membranes pre-incubated for 10 mins before pNP-TMP substrate addition and further incubated for 15 mins by colorimetric method relative to untreated control. Details: concentration or dose not given beside the values. An outline of the steps:
as §1

For orientation: IC50 means the concentration at which inhibition is half-maximal. A word on the inhibition: it is the relative decrease from the control value, in per cent. On to `CC(C)(C)c1ccc(S(=O)(=O)Oc2ccc(NC(=O)C3CCCC3)cc2)cc1`, for which the IC50 in assay [1] is 2.68 µM; in assay [2] it was 1.65 µM. This compound also displayed an inhibition in assay [3] of 42%.
As for `O=C(Nc1ccc(OS(=O)(=O)c2ccc(C(F)(F)F)cc2)cc1)c1ccc(Cl)cc1`, the values for the IC50 in assay [1], in assay [2] and in assay [4] were 3.42 µM, 21.6 µM and 1.07 µM, respectively.
Regarding `O=C(Nc1ccc(OS(=O)(=O)c2ccc(F)cc2)cc1)C1CCCC1`, the IC50 amounted to 1.01 µM in assay [1], 5.76 µM in assay [2] and 1.47 µM in assay [4].
`Cc1ccc(S(=O)(=O)Oc2ccc(NC(=O)C3CCCCCC3)cc2)cc1`: the IC50 in assay [1] was 0.255 µM; in assay [2] it was 0.422 µM. This compound yielded an inhibition in assay [3] of 24%.
On the same counts, the results for `CC(C)(C)c1ccc(S(=O)(=O)Oc2ccc(NC(=O)C3CCCCC3)cc2)cc1` are 0.807 µM, 2.55 µM and 39%.
For the compound `CC(C)(C)c1ccc(S(=O)(=O)Oc2ccc(NC(=O)C3CCCCCC3)cc2)cc1`, the IC50 in assay [1] was 47 µM; in assay [2], 1.49 µM; in assay [4], 3.91 µM.
For `CS(=O)(=O)Oc1ccc(NC(=O)C2CCCCC2)cc1`, the IC50 in assay [1] is 1.35 µM; in assay [2], 1.92 µM. The compound also had an inhibition in assay [3] of 33%.
For the compound `CC(C)c1cc(C(C)C)c(S(=O)(=O)Oc2ccc(NC(=O)c3ccc4ccccc4c3)cc2)c(C(C)C)c1`, the IC50 in assay [1] came to 2.89 µM; in assay [2] it was 3.43 µM. In assay [3], this compound returned an inhibition of 42%.
As to `CCCS(=O)(=O)Oc1ccc(NC(=O)C2CCCCC2)cc1`, the figures for the IC50 in assay [1], in assay [2] and in assay [4] were 2.41 µM, 3.46 µM and 26.2 µM, respectively.
Turning to `O=C(Nc1ccc(OS(=O)(=O)c2ccccc2)cc1)C1CCCCC1`, the values for the IC50 in assay [1], in assay [2] and in assay [4] were 1.08 µM, 11.8 µM and 23.8 µM, respectively.
Take `CC(C)(C)c1ccc(S(=O)(=O)Oc2ccc(NC(=O)c3ccc4ccccc4c3)cc2)cc1`: the IC50 in assay [2] stood at 2.19 µM. The values for the inhibition in assay [3] and in assay [5] were 38% and 49%, respectively.
Take `Cc1ccc(S(=O)(=O)Oc2ccc(NC(=O)c3ccc(Cl)cc3)cc2)cc1`: the results for the IC50 in assay [1], in assay [2] and in assay [4] were 1.62 µM, 1.44 µM and 7.69 µM, respectively.
`O=C(Nc1ccc(OS(=O)(=O)c2cccc3cccnc23)cc1)c1ccc2ccccc2c1` registered an IC50 in assay [4] of 2.46 µM. Moreover, the results for the inhibition in assay [6] and in assay [5] were 37% and 42%, respectively.
With `CCS(=O)(=O)Oc1ccc(NC(=O)C2CCCCC2)cc1`, the IC50 was found to be 0.369 µM in assay [1], 1.63 µM in assay [2] and 1.82 µM in assay [4].
`CC(C)c1cc(C(C)C)c(S(=O)(=O)Oc2ccc(NC(=O)c3ccc(Cl)cc3)cc2)c(C(C)C)c1`: the IC50 in assay [1] came to 1.2 µM; in assay [2], 0.975 µM. In addition, in assay [3], the inhibition was 24%.
As for `O=C(Nc1ccc(OS(=O)(=O)c2ccc(F)cc2)cc1)c1ccc(Cl)cc1`, the IC50 was found to be 2.9 µM in assay [2] and 19.9 µM in assay [4]. For the same compound, the inhibition in assay [5] was determined as 46%.
Take `O=C(Nc1ccc(OS(=O)(=O)c2ccc(F)cc2)cc1)c1ccc2ccccc2c1`: the IC50 in assay [1] was 13.5 µM; in assay [2] it was 1.49 µM. Also, the inhibition in assay [3] worked out at 33%.
Compound `O=C(Nc1ccc(OS(=O)(=O)c2ccccc2)cc1)C1CCCCCCC1` registered an IC50 in assay [4] of 65.4 µM. The values for the inhibition in assay [6] and in assay [5] were 45% and 47%, respectively.
Consider `Cc1ccc(S(=O)(=O)Oc2ccc(NC(=O)C3CCCC3)cc2)cc1`, for which the values for the IC50 in assay [1], in assay [2] and in assay [4] were 0.856 µM, 8.14 µM and 13.6 µM, respectively.
For the compound `O=C(Nc1ccc(OS(=O)(=O)c2ccc(C(F)(F)F)cc2)cc1)c1ccc2ccccc2c1`, the IC50 in assay [1] was 5.43 µM; in assay [2], 1.12 µM. Further, in assay [3], the inhibition was determined as 22%.
Take `O=C(Nc1ccc(OS(=O)(=O)c2ccc(F)cc2)cc1)C1CCCCC1`: the IC50 amounted to 0.254 µM in assay [1] and 0.564 µM in assay [2]. This compound also registered an inhibition in assay [3] of 37%.
As to `O=C(Nc1ccc(OS(=O)(=O)c2ccccc2)cc1)c1ccc2ccccc2c1`, the IC50 in assay [1] amounted to 20.5 µM; in assay [2], 9.3 µM; in assay [4], 28 µM.
In turn, `Cc1ccc(S(=O)(=O)Oc2ccc(NC(=O)c3ccc4ccccc4c3)cc2)cc1` displayed an IC50 in assay [4] of 7.99 µM. For the same compound, the results for the inhibition in assay [6] and in assay [5] were 24% and 23%, respectively.
`O=C(Nc1ccc(OS(=O)(=O)c2ccc(C(F)(F)F)cc2)cc1)C1CCCC1`: the IC50 in assay [1] came out at 3.96 µM; in assay [2] it was 1.13 µM; in assay [4] it was 0.659 µM.
As for `O=C(Nc1ccc(OS(=O)(=O)c2ccc(C(F)(F)F)cc2)cc1)C1CCCCC1`, the results for the IC50 in assay [1], in assay [2] and in assay [4] were 1.79 µM, 0.387 µM and 1.6 µM, respectively.
The like results for `O=C(Nc1ccc(OS(=O)(=O)c2ccccc2)cc1)c1ccc(Cl)cc1` were, in that order, 2.77 µM, 9.61 µM and above 100 µM.
`O=C(Nc1ccc(OS(=O)(=O)c2ccc(F)cc2)cc1)C1CCCCCC1`: the values for the IC50 in assay [1] and in assay [4] were 2.27 µM and 4.94 µM, respectively. The inhibition in assay [6] worked out at 39.3%.
`CC(C)(C)c1ccc(S(=O)(=O)Oc2ccc(NC(=O)c3ccc(Cl)cc3)cc2)cc1`: the figures for the IC50 in assay [1] and in assay [2] were 1.53 µM and 1.8 µM, respectively. In assay [3], the inhibition was 31%.
With `O=C(Nc1ccc(OS(=O)(=O)c2ccccc2)cc1)C1CCCCCC1`, the values for the IC50 in assay [1] and in assay [2] were 6.6 µM and 13.8 µM, respectively. In addition, in assay [3], the inhibition came out at 28%.
On the same counts, the results for `O=C(Nc1ccc(OS(=O)(=O)c2ccccc2)cc1)C1CCCC1` are 1.72 µM, 46.7 µM and 38%.
Turning to `O=C(Nc1ccc(OS(=O)(=O)c2ccc(C(F)(F)F)cc2)cc1)C1CCCCCC1`, the IC50 was found to be 2.58 µM in assay [1] and 0.431 µM in assay [2]. Also, the inhibition in assay [3] is 34%.
For the compound `Cc1ccc(S(=O)(=O)Oc2ccc(NC(=O)C3CCCCCCC3)cc2)cc1`, half-maximal inhibition in assay [4] (IC50) was put at 80.3 µM. The inhibition in assay [6] amounted to 43%; in assay [5], 35%.
